Source: PubChem BioAssay
Shown are actives, neighbours in structure and some others; about 2.1% of the full set was active somewhere.
FN deposition inh = fibronectin deposition inhibition; 0.086% of 350,000 active; inhibition, % at 12.6 µM; AH1F fibroblasts, Alexa488-fibronectin deposition fluorescence, overnight;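 active means mean inhibition across replicates of 30% or more, regardless of how many single replicates reach that level; inconclusive means mean under 30% yet at least half of replicates reach 30%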;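 further: positive control wells lacked labelled fibronectin entirely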
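test system = AH1F fibroblasts assembling fluorescent fibronectin matrix | quantity = 10000 AH1F cells per well | buffer or medium = DMEM plus 2% serum, read in PBS | doses = single dose, pinned | incubation = 1 h cell attachment, overnight exposure to compound and label | detection = fluorescence at 485 nm excitation, 525 nm emission | read-out basis = inhibition from reduced deposited-fibronectin fluorescence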
LMP1 NFkB inh = reduces LMP1-driven NF-kappaB luciferase signal; LMP1-induced NF-kappaB luciferase reporter cells, luminescence; 0.69% of 350,000 active; inhibition, % at 12.5 µM; in the data active means inhibition above about 41%; inconclusive means no clear call, values can overlap the other calls;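 further: 0% = neutral control wells and 100% = reference inhibitor control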
PAX8 reporter = inhibitors of PAX8 transcriptional activity in RMG-I cells; RMG-I TPO-luciferase reporter, SteadyGlo, 24 h; inhibition, % at 12.6 µM; 1.2% of 360,000 active;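 active means mean replicate inhibition at least 60% with every replicate also reaching 60%; inconclusive means only one of the two criteria is met; inactive means mean below 60% and not all replicates reaching 60%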;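 further: luciferase light reporting Pax8 driven TPO promoter activity; plate controls were median of neutral control wells for no effect and mitoxantrone controls for full effect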
EWS-Fli block = blocks EWS/Fli oncoprotein-driven transcription; A673 NR0B1-luciferase reporter, viability-normalised; inhibition, % at 12.6 µM; 0.67% of 350,000 active; AID 651661;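 active means mean inhibition of at least 50% after viability correction, with every replicate also passing that limit; inconclusive means mean reaches 50% but only one of two replicates passes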;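 further: firefly luciferase signal divided by Alamar Blue viability fluorescence both relative to DMSO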
Shn3 3UTR inh = inhibitors of Schnurri-3 3'UTR reporter in osteoblasts | Clone20 osteoblast Shn3 3'UTR firefly luciferase, 24 h | inhibition, % at 12.5 µM | 0.52% of 360,000 active | AID 588674;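 active means mean inhibition of at least 75% with every replicate also reaching 75%; inconclusive means mean inhibition at least 75% but some replicate below; inactive means mean inhibition below 75%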;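 further: 0% = median of neutral control wells and 100% = pilot-screen positive control compound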
aSyn UTR inh = MLPCN primary screen, SNCA 5' untranslated region; 0.82% of 300,000 active; inhibition, % (tested at 7.5 µM); alpha-synuclein 5'UTR reporter, inhibitor activity; in the data active means inhibition above about 60%; inconclusive means no clear call, values can overlap the other calls;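 further: H4 neuroglioblastoma cells stably carrying SNCA 5'UTR luciferase fusion; 0% = DMSO wells and 100% = positive control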
Starred values were filed as active, the others as inactive; ? = inconclusive; nt = not tested or not shown.

SMILES	FN deposition inh	LMP1 NFkB inh	PAX8 reporter	EWS-Fli block	Shn3 3UTR inh	aSyn UTR inh
C[C@@H]1CN([C@H](C)CO)C(=O)Cc2cc(NC(=O)CCC(F)(F)F)ccc2O[C@H]1CN(C)Cc1ccc2c(c1)OCO2	nt	nt	-36.3	-2.0	nt	nt
CC1CN(C(=O)Nc2ccccc2)c2ccccc2-[n+]2ccsc21 (stereo unspecified)	1.2	9.2	4.1	nt	13.7	-24.0
C[C@@H]1CN([C@H](C)CO)C(=O)c2cc(NC(=O)Nc3cccc4ccccc34)ccc2O[C@@H](C)CCCCO[C@H]1CN(C)S(=O)(=O)c1ccc(F)cc1	-9.7	nt	2.0	13.6	nt	nt
OC[C@H]1O[C@H](OCCc2ccc(O)cc2)[C@H](O)[C@@H](O)[C@@H]1O	10.2	-7.6	-4.3	-3.0	3.8	nt
COc1ccc(S(=O)(=O)Nc2ccc3c(c2)C(=O)N([C@H](C)CO)C[C@H](C)[C@H](CN(C)S(=O)(=O)c2ccc(Cl)cc2)OCCCC[C@@H](C)O3)cc1	-0.4	nt	1.3	-3.4	nt	nt
COc1ccc(C2CC(O)(c3ccccc3)Oc3cc(OC)c(OC)c(OC)c32)cc1 (stereo unspecified)	3.8	-0.9	22.3	2.9	-0.2	23.1
CCCCOc1ccc(C(=O)CCN2CCOCC2)cc1	3.2	3.4	69.0*	-9.3	11.7	-6.8
C[C@H](CO)N1C[C@H](C)[C@@H](CN(C)C(=O)CCN(C)C)OCc2ccccc2-c2c(n(C)c3ccccc23)C1=O	3.5	nt	65.0*	-4.1	nt	nt
Cc1cc(=O)oc2c3c(cc(OCC(=O)Nc4ccc(CCO)cc4)c12)OC(C)(C)CC3	nt	-6.7	nt	-0.5	91.2*	13.0
Cc1ccc(C(=O)Nc2cccc(C(=O)O)c2)cc1	nt	nt	nt	nt	nt	86.9*
Cc1cc(=O)[nH]c(N/N=C/c2ccccn2)n1	3.3	16.1	53.2	nt	89.4*	73.8*
CNC[C@@H]1Oc2c(N)cccc2C(=O)N(C)C[C@@H]1C	-6.2	nt	nt	nt	nt	nt
Cc1cc(=O)[nH]c(NN=Cc2c(Cl)cccc2Cl)n1	-0.4	4.8	-16.8	-21.3	12.2	nt
CC(=O)Nc1ccc(/C=C(\C#N)C(=O)NCc2ccccc2)cc1	32.9*	-14.9	14.8	7.9	15.0	-22.8
CCN(CC)C1=CC(=[N+]2CCCC2)CC(C)(C)C1	-5.5	6.6	6.9	nt	77.4	-4.3
CCCC#Cc1ccc2c(c1)O[C@@H](CN(C)C(=O)c1cnccn1)[C@@H](C)CN([C@@H](C)CO)S2(=O)=O	-8.9	nt	nt	53.6*	nt	nt
COc1cccc(COC(=O)C2CCN(S(=O)(=O)c3ccc(C)cc3)CC2)c1OC	3.2	-6.5	-4.0	8.5	-1.1	12.5
CC(C)(C)c1cc(Cl)c(O)c(NC(=S)NC(=O)c2cccnc2)c1	30.3*	-4.6	22.9	23.9	34.3	79.6*
c1ccc2[nH]c(-c3ccc4c(c3)OCO4)nc2c1	2.1	nt	-103.6	-31.6	-50.9	78.5*
O=C(NCC[C@H]1CC[C@H](NC(=O)C2CCC2)[C@@H](CO)O1)c1cc(Cl)cc(Cl)c1	3.8	nt	16.5	5.9	nt	nt
COC(=O)C1=CN(c2ccc(OC)cc2OC)C(N)=C(C#N)C1c1ccccc1F (stereo unspecified)	nt	nt	22.1	52.5*	nt	nt
COc1cc2c(cc1NC(=O)c1ccccc1-c1ccccc1C(=O)O)-c1ccccc1C2	-7.9	-3.4	19.9	6.6	-11.7	nt
Cc1ccccc1Oc1cc(-n2ncc(Cl)c(Cl)c2=O)ncn1	14.2	93.0*	-19.7	41.7	95.9*	nt
Cc1noc(C)c1S(=O)(=O)Nc1ccc2c(c1)C(=O)N([C@H](C)CO)C[C@@H](C)[C@@H](CN(C)S(=O)(=O)c1cn(C)cn1)OCCCC[C@H](C)O2	-0.8	nt	-2.0	-10.7	nt	nt
O=C(C[C@@H]1C[C@H]2c3cc(NC(=O)C4CCC4)ccc3O[C@H]2[C@H](CO)O1)NCc1cccc(F)c1	nt	nt	10.7	5.6	nt	nt
SMILES	FN deposition inh	LMP1 NFkB inh	PAX8 reporter	EWS-Fli block	Shn3 3UTR inh	aSyn UTR inh
C[C@H]1CN([C@@H](C)CO)C(=O)Cc2cc(NS(=O)(=O)c3ccccc3)ccc2O[C@@H]1CN(C)Cc1ccc(C(=O)O)cc1	3.1	nt	nt	-11.9	nt	nt
O=C(Nc1nnc(-c2ccccc2)o1)NC1CCCCC1	8.3	67.8*	-78.2	nt	-35.4	-80.2
O=Cc1cc2ccccc2nc1SCc1ccc(Cl)c(Cl)c1	nt	-11.9	nt	nt	16.2	109.1*
Clc1ccccc1/C=C/c1nc(-c2ccccn2)no1	15.5	72.9*	44.7	66.6*	nt	104.5*
CCCC(=O)N1CC2(C1)CN(C(=O)CC1CC1)[C@@H](CO)c1c2c2ccc(OC)cc2n1C	nt	nt	nt	0.5	nt	nt
Cc1nnc(N2CCCC(C(=O)NCc3ccc(OC(C)C)cc3)C2)c2nn(-c3ccccc3)c(C)c12 (stereo unspecified)	-2.6	13.6	73.1*	nt	19.8	-29.6
C[C@@H]1CCCCO[C@H](CN(C)CC2CCCCC2)[C@H](C)CN([C@@H](C)CO)C(=O)c2cc(NC(=O)Nc3ccc(C(F)(F)F)cc3)ccc2O1	6.3	nt	-11.1	81.2*	nt	nt
COc1ccc(/C=C/C(=O)NCCc2ccc(OC)c(OC)c2)cc1	2.8	-0.5	-4.5	nt	-3.9	0.6
CC(C)(C)c1ccc(-c2noc(CCC(=O)NCC3CCCO3)n2)cc1 (stereo unspecified)	-3.5	42.5*	nt	nt	59.3	104.2*
Cc1ccc2nc(C)cc(Nc3ccc([N+](=O)[O-])cc3)c2c1	-0.3	-97.9	95.6*	40.2	48.3	10.0
COc1ccccc1-c1cn(CC[C@H]2CC[C@@H](NC(=O)C3CCCC3)[C@H](CO)O2)nn1	-5.2	nt	nt	-0.6	nt	nt
COc1ccc(C(=O)OCC(=O)Nc2ncc([N+](=O)[O-])s2)cc1OC	1.6	-18.0	-9.9	-16.4	86.3*	nt
COc1cc(C2C3=C(COC3=O)Oc3cc4c(cc32)OCO4)cc(OC)c1OC(C)=O (stereo unspecified)	-34.3	5.4	80.4*	54.5*	15.1	nt
CS(=O)(=O)N1CC2(C1)[C@@H](c1ccccc1)[C@@H](CO)N2Cc1ccc(F)cc1	nt	nt	nt	-2.7	nt	nt
Cc1cc(Br)c2c(c1)/C(=C/C(=O)c1cccs1)C(=O)N2	nt	-3.1	0.5	43.1	96.5*	-6.8
C[C@@H]1CN([C@@H](C)CO)C(=O)c2cc(NC(=O)C3CC3)ccc2O[C@H]1CN(C)Cc1ccc(C(=O)Nc2ccccc2N)cc1	nt	nt	nt	39.1	nt	nt
NC(CCc1ccccc1)c1csc(NC(=O)NCCc2ccccc2)n1 (stereo unspecified)	-3.8	nt	2.1	11.1	10.4	nt
CC1=NC(=O)C(N=Nc2ccccc2)N1c1ccccc1 (stereo unspecified)	nt	-39.3	nt	nt	-66.3	-109.4
CC1CC(=O)c2c(cc3c(-c4c(O)cc(O)c5c(O)c6c(cc45)OC(C)CC6=O)c(O)cc(O)c3c2O)O1 (stereo unspecified)	nt	27.2	nt	nt	75.8	70.2*
